Reference: ChEMBL document CHEMBL3351625, “Ethyl 2-(benzylidene)-7-methyl-3-oxo-2,3-dihydro-5H-thiazolo[3,2-a]pyrimidine-6-carboxylate analogues as a new scaffold for protein kinase casein kinase 2 inhibitor” (Bioorg Med Chem, 2014)

Legend:
[1] = biological target: Protein kinase C alpha type (Homo sapiens) (UniProt P17252); test: Inhibition of human PKCalpha assessed as residual activity at 10 uM by KinaseProfiler assay
Method in brief: (§1)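 Radioactive phosphorylation assays were run by an outsourced profiling service. Each of 31 human kinases was tested with inhibitor at 10 µM. Residual activity is expressed as a percentage of the mean activity in positive-control wells, which contained all reaction components except inhibitor plus DMSO as solvent control.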

[2] = biological target: Mitogen-activated protein kinase 11 (Homo sapiens) (UniProt Q15759); test: Inhibition of human SAPK2b assessed as residual activity at 10 uM by KinaseProfiler assay; method in brief: as §1
Mitogen-activated protein kinase 11 (Homo sapiens), sequence (Q15759 whole entry): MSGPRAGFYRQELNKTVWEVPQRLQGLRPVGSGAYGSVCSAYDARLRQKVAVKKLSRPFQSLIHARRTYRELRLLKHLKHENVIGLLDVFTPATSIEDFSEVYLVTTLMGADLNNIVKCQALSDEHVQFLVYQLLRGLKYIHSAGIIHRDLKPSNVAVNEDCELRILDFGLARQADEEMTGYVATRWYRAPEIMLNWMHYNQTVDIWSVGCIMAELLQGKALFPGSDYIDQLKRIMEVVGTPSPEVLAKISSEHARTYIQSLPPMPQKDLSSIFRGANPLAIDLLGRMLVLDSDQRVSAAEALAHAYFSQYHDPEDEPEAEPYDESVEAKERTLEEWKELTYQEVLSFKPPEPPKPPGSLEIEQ

[3] = biological target: 5'-AMP-activated protein kinase catalytic subunit alpha-1 (Homo sapiens) (UniProt Q13131); test: Inhibition of human AMPKalpha1 assessed as residual activity at 10 uM by KinaseProfiler assay; method in brief: as §1
5'-AMP-activated protein kinase catalytic subunit alpha-1 (Homo sapiens), sequence (Q13131 whole entry, looked up): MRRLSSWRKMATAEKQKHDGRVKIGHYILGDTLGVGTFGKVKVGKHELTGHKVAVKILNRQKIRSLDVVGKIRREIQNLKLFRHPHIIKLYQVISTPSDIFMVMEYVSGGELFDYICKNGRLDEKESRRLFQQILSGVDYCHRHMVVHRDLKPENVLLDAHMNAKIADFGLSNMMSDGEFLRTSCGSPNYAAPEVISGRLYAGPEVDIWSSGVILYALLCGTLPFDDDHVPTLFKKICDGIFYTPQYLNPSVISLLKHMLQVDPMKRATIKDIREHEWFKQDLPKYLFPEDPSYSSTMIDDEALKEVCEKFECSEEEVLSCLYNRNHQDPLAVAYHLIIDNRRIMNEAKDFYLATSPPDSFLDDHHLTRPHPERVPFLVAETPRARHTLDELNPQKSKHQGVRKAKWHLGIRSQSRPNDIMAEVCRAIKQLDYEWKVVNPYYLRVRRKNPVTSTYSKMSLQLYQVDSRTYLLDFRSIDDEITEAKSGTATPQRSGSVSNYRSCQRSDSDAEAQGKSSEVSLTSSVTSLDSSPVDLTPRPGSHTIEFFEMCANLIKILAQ

[4] = biological target: 5'-AMP-activated protein kinase catalytic subunit alpha-2 (Homo sapiens) (UniProt P54646); test: Inhibition of human AMPKalpha2 assessed as residual activity at 10 uM by KinaseProfiler assay; method in brief: as §1
5'-AMP-activated protein kinase catalytic subunit alpha-2 (Homo sapiens), sequence (P54646 whole entry, looked up): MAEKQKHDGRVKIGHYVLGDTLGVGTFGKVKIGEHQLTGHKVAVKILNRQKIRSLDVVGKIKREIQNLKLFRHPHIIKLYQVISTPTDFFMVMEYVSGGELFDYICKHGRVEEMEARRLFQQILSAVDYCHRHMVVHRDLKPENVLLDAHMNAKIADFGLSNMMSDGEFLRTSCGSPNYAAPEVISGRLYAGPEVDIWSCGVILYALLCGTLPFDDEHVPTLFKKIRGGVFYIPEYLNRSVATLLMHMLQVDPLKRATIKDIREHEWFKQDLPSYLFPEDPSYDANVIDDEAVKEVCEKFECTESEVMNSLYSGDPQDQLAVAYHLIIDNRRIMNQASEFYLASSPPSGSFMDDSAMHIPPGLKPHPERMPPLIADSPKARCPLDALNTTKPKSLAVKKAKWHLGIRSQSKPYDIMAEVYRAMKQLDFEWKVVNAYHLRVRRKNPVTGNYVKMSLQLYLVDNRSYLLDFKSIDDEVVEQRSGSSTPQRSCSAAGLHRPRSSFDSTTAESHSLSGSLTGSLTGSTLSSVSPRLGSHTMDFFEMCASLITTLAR

[5] = biological target: Mitogen-activated protein kinase 8 (Homo sapiens) (UniProt P45983); test: Inhibition of human JNK1alpha1 assessed as residual activity at 10 uM by KinaseProfiler assay; method in brief: as §1
Mitogen-activated protein kinase 8 (Homo sapiens), sequence (P45983 whole entry): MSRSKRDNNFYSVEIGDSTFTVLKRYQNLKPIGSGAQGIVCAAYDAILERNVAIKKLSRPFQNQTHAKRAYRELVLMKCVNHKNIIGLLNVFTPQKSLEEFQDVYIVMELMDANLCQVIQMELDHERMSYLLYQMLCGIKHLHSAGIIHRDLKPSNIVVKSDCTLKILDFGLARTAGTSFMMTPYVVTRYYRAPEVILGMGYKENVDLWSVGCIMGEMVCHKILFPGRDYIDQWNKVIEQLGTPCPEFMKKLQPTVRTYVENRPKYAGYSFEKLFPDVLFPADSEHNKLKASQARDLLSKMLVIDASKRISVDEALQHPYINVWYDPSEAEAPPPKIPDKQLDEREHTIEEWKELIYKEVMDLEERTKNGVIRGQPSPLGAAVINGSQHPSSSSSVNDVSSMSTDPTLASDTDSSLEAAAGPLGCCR

[6] = biological target: Rho-associated protein kinase 2 (Homo sapiens) (UniProt O75116); test: Inhibition of human ROCK2 assessed as residual activity at 10 uM by KinaseProfiler assay; method in brief: as §1
Rho-associated protein kinase 2 (Homo sapiens), sequence (O75116 whole entry, looked up): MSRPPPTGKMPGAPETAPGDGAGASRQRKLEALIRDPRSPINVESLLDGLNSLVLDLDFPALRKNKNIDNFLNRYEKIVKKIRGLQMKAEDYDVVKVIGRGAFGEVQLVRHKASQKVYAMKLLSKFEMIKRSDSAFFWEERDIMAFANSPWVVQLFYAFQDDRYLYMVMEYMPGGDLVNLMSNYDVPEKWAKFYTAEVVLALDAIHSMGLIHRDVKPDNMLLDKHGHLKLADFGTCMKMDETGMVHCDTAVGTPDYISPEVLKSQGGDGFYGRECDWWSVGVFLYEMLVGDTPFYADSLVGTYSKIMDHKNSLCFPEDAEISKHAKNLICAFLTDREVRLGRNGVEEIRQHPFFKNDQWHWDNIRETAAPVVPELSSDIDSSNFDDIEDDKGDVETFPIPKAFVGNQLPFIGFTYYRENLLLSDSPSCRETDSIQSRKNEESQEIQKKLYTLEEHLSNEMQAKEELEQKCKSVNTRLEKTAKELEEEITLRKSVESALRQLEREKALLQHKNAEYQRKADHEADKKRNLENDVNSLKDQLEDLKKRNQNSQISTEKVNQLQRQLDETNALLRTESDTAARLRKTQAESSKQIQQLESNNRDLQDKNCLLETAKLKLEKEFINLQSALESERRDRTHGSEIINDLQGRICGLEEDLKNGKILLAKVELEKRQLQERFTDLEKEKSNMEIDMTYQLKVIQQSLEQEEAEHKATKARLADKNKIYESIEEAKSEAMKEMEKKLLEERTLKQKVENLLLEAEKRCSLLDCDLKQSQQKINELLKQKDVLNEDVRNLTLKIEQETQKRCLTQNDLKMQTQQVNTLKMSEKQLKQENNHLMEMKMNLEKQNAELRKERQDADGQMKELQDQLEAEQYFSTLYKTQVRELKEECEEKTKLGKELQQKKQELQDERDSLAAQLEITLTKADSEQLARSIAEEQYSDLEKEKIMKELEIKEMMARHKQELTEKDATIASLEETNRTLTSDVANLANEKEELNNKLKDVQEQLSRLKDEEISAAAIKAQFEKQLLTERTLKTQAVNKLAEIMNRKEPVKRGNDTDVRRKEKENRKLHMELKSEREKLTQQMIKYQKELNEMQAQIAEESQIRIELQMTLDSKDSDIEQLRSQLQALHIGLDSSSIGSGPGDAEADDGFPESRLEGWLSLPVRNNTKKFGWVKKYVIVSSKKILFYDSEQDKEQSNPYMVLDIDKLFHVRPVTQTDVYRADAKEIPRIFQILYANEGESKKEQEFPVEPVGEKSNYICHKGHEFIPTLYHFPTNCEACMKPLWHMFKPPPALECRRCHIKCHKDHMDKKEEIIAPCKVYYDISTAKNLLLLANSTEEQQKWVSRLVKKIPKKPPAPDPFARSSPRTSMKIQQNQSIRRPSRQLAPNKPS

[7] = biological target: MAP kinase-activated protein kinase 3 (Homo sapiens) (UniProt Q16644); test: Inhibition of human MAPKAP-K3 assessed as residual activity at 10 uM by KinaseProfiler assay; method in brief: as §1
MAP kinase-activated protein kinase 3 (Homo sapiens), sequence (Q16644 whole entry, looked up): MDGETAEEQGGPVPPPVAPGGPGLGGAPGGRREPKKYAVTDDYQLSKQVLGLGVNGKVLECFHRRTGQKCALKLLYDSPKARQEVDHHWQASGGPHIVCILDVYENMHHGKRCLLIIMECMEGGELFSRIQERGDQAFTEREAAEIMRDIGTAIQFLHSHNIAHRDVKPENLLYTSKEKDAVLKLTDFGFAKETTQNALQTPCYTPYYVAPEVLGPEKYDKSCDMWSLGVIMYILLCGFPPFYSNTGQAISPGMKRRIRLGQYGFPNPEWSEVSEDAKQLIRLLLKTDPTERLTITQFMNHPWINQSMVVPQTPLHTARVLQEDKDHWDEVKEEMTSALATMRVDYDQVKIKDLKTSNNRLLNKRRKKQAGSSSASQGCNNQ

[8] = biological target: T1, Mitogen-activated protein kinase 12 (Homo sapiens) (UniProt P53778); test: Inhibition of human SAPK3 assessed as residual activity at 10 uM by KinaseProfiler assay; method in brief: as §1
T1 sequence (whole entry): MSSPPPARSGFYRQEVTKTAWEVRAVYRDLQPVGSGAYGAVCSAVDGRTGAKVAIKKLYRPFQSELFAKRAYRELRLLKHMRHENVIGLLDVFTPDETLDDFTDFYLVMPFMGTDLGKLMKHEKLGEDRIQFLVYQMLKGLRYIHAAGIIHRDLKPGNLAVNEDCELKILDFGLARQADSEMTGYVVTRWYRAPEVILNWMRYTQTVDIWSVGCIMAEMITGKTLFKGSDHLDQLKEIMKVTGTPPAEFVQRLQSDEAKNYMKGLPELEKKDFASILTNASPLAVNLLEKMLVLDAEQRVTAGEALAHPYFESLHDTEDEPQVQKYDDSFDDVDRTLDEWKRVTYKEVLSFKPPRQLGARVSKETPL

[9] = biological target: T2, 3-phosphoinositide-dependent protein kinase 1 (Homo sapiens) (UniProt O15530); test: Inhibition of human PDK1 assessed as residual activity at 10 uM by KinaseProfiler assay; method in brief: as §1
T2 sequence (whole entry): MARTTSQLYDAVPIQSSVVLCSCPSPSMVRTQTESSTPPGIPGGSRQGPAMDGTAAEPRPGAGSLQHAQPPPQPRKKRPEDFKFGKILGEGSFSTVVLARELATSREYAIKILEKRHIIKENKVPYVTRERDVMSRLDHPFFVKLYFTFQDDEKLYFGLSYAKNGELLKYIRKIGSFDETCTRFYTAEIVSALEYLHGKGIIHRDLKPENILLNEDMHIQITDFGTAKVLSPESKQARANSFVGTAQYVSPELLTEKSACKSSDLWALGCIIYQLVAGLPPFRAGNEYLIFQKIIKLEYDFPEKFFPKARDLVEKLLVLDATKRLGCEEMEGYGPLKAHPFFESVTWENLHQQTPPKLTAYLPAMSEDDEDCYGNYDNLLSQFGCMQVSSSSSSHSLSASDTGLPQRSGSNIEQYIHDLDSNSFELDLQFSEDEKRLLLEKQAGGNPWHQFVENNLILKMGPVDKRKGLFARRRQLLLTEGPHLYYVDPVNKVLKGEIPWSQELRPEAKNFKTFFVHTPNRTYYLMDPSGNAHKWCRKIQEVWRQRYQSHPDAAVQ

[10] = biological target: Mitogen-activated protein kinase 1 (Homo sapiens) (UniProt P28482); test: Inhibition of human MAPK2 assessed as residual activity at 10 uM by KinaseProfiler assay; method in brief: as §1
Mitogen-activated protein kinase 1 (Homo sapiens), sequence (P28482 whole entry): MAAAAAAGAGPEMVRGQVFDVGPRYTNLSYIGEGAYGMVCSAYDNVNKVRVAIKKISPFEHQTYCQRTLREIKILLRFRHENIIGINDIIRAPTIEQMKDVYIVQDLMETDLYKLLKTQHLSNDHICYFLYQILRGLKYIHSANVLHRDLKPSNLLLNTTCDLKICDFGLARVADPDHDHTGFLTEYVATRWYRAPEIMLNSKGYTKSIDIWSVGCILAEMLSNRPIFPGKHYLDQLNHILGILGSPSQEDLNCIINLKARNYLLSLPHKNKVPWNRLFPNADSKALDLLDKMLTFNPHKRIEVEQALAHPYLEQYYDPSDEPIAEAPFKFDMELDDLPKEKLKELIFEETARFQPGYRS

[11] = biological target: Tyrosine-protein kinase Lyn (Homo sapiens) (UniProt P07948); test: Inhibition of human Lyn assessed as residual activity at 10 uM by KinaseProfiler assay; method in brief: as §1
Tyrosine-protein kinase Lyn (Homo sapiens), sequence (P07948 2-512 limits assumed): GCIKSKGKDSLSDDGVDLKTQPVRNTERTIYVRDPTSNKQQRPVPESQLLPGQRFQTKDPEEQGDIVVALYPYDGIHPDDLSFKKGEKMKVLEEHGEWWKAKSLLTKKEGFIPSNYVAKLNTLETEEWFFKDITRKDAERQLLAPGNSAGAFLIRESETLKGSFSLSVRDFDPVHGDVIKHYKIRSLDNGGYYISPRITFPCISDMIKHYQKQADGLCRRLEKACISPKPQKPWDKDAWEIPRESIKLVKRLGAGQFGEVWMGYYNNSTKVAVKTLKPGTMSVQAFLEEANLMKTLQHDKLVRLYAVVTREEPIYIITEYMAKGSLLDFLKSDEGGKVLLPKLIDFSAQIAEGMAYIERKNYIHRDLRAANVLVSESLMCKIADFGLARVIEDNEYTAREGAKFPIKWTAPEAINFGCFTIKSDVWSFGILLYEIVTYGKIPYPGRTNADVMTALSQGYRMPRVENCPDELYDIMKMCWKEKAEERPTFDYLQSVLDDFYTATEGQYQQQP

[12] = species on record: Homo sapiens; test: Inhibition of human PKA assessed as residual activity at 10 uM by KinaseProfiler assay; method in brief: as §1
[13] = biological target: T3, Mitogen-activated protein kinase 13 (Homo sapiens) (UniProt O15264); test: Inhibition of human SAPK4 assessed as residual activity at 10 uM by KinaseProfiler assay; method in brief: as §1
T3 sequence (whole entry): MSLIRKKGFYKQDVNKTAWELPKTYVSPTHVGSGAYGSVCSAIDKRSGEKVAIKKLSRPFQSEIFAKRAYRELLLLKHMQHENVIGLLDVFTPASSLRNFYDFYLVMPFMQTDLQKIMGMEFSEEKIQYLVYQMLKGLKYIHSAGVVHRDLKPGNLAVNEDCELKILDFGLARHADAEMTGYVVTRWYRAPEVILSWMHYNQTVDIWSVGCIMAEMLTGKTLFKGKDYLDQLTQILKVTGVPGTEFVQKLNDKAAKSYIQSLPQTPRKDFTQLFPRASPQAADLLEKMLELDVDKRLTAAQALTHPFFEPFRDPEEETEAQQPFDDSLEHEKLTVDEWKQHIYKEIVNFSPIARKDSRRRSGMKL

[14] = biological target: T4, MAP kinase-activated protein kinase 5 (Homo sapiens) (UniProt Q8IW41); test: Inhibition of human PRAK assessed as residual activity at 10 uM by KinaseProfiler assay; method in brief: as §1
T4 sequence (whole entry): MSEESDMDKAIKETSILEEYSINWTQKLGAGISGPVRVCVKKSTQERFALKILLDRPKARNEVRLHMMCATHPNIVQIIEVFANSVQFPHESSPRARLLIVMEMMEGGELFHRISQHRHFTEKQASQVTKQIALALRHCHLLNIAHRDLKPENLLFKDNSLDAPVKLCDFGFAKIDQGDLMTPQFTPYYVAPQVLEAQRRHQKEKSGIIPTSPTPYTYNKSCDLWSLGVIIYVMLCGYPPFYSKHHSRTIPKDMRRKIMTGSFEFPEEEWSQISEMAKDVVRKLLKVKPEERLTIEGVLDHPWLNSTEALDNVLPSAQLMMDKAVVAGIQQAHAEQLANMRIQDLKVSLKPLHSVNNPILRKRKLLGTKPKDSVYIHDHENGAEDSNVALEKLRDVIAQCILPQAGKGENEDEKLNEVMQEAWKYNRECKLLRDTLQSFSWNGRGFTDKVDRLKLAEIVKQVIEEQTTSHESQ

[15] = biological target: Mitogen-activated protein kinase 9 (Homo sapiens) (UniProt P45984); test: Inhibition of human JNK2alpha2 assessed as residual activity at 10 uM by KinaseProfiler assay; method in brief: as §1
Mitogen-activated protein kinase 9 (Homo sapiens), sequence (P45984 whole entry, looked up): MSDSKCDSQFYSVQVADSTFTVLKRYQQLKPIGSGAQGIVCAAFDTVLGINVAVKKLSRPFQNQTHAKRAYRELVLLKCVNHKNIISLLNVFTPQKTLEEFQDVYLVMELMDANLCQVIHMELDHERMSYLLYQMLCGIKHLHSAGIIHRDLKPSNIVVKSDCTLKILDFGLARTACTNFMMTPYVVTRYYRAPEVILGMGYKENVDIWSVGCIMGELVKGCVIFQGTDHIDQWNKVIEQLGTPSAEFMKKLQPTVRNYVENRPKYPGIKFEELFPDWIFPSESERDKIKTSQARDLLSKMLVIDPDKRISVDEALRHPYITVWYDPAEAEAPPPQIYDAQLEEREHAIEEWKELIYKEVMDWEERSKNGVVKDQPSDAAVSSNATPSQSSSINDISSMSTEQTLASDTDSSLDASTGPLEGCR

[16] = biological target: Dual specificity tyrosine-phosphorylation-regulated kinase 2 (Homo sapiens) (UniProt Q92630); test: Inhibition of human DYRK2 assessed as residual activity at 10 uM by KinaseProfiler assay

Q: How did the Activity [1] turn out when Brc1c(Br)c(Br)c2[nH]nnc2c1Br was run?
A: 106%

Q: What about the Activity [2] of the same molecule?
A: 112%

Q: And the Activity [3]?
A: 75%

Q: What about the Activity [4] of the same molecule?
A: 83%

Q: What about the Activity [5] of the same molecule?
A: 51%

Q: And the Activity [6]?
A: 73%

Q: What about the Activity [7] of the same molecule?
A: 95%

Q: And the Activity [8]?
A: 29%

Q: What about the Activity [9] of the same molecule?
A: 93%

Q: And the Activity [10]?
A: 104%

Q: What about the Activity [11] of the same molecule?
A: 113%

Q: What about the Activity [12] of the same molecule?
A: 109%

Q: What about the Activity [13] of the same molecule?
A: 106%

Q: What about the Activity [14] of the same molecule?
A: 60%

Q: And the Activity [15]?
A: 50%

Q: What about the Activity [16] of the same molecule?
A: 2%

Q: What does the source list for CCOC(=O)C1=C(C)N=c2s/c(=C\c3cc(O)c(O)c(O)c3)c(=O)n2C1c1ccc(Cl)cc1 (stereo not drawn)?
A: Activity [1]: 91%; Activity [2]: 101%; Activity [3]: 64%; Activity [4]: 48%; Activity [5]: 92%; Activity [6]: 108%; Activity [7]: 122%; Activity [8]: 63%; Activity [9]: 69%; Activity [10]: 87%; Activity [11]: 5%; Activity [12]: 92%; Activity [13]: 76%; Activity [14]: 28%; Activity [15]: 92%; Activity [16]: 118%

Q: What does the source list for CCOC(=O)C1=C(C)N=c2s/c(=C\c3ccc(O)c(O)c3)c(=O)n2C1c1ccc(Cl)cc1 (stereo not drawn)?
A: Activity [1]: 91%; Activity [2]: 114%; Activity [3]: 82%; Activity [4]: 65%; Activity [5]: 101%; Activity [6]: 89%; Activity [7]: 117%; Activity [8]: 69%; Activity [9]: 78%; Activity [10]: 85%; Activity [11]: 20%; Activity [12]: 130%; Activity [13]: 79%; Activity [14]: 36%; Activity [15]: 91%; Activity [16]: 14%
